Data set [1] concerns the target Transient receptor potential cation channel subfamily V member 1 (Homo sapiens, UniProt Q8NER1). In words: Antagonist activity at TRPV1 (unknown origin) expressed in human SH-SY5Y cells assessed as inhibition of capsaicin-induced calcium increase after 25 mins by Fluo-4 NW dye-based fluorescence assay. It is filed as cell-based.
The nature of data set [2]: Drug metabolism in human HaCaT cells assessed as residual substrate levels at 25 uM up to 240 mins by HPLC-UV analysis. The class given is ADME, cell-based. As to conditions: read-out: Stability.
A short description of data set [3]: Drug metabolism in human keratinocytes assessed as residual substrate levels at 50 uM up to 120 mins by HPLC-UV analysis. The class given is ADME, cell-based, Keratinocyte. As to conditions: read-out: Stability.
Data set [4] can be described thus: Drug metabolism in human fibroblast cells assessed as residual substrate levels at 50 uM up to 120 mins by HPLC-UV analysis. It is filed as ADME, cell-based. The note with it: read-out: Stability.
Data set [5] addresses Transient receptor potential cation channel subfamily V member 1 (Rattus norvegicus) (UniProt O35433). In words: Modulatory activity against TRPV1 in Wistar rat neonatal dorsal root ganglia assessed as reduction in capsaicin-evoked action potential by measuring mean spike frequency ratio (P2/P1) at 10 uM by microelectrode array analysis (reference value: 0.87 +/- 0.04). The method in brief:
(§1)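 Capsaicin-evoked action potential firing recorded with test agent at 10 µM. Response expressed as the P2/P1 mean spike frequency ratio.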

The subject of data set [6] is Mus musculus. In words: Analgesic activity in CFA-induced thermal hyperalgesia C57BL/6 mouse model assessed as reduction in latency time required to elicit paw withdrawal in response to radiant heat applied to the plantar surface of a hind paw at 10 to 100 ug administered as intraplantar injection treated at 24 hrs post CFA injection measured at 30 mins post dose. The class given is functional, organism-based.

Data set [7] concerns Mus musculus. In words: Analgesic activity in CFA-induced thermal hyperalgesia C57BL/6 mouse model assessed as reduction in CFA-induced ipsilateral paw withdrawal latency at 1 mg/kg, iv treated at 24 hrs post CFA injection measured at 30 to 60 mins post dose. It is filed as functional, organism-based.
The subject of data set [8] is Mus musculus. In words: Antipruritic activity in C57BL/6 mouse histaminergic pruritus model assessed as reduction in licking behavior at 100 ug administered as intraplantar injection pretreated for 30 mins followed by histamine addition measured 10 to 20 mins post histamine instillation. It is filed as functional, organism-based.
The test system of data set [9] is Mus musculus. In words: Antipruritic activity in C57BL/6 mouse non-histaminergic pruritus model assessed as reduction in chloroquine-induced licking behavior at 100 ug administered as intraplantar injection pretreated for 30 mins followed by chloroquine addition measured 10 to 20 mins post chloroquine instillation. The class given is functional, organism-based.

Data set [10] has as its system Mus musculus. In words: Toxicity in C57BL/6 mouse assessed as change in body temperature at 10 mg/kg, iv after 120 mins. The note with it: in vivo, 2 h. The class given is organism-based.
Data set [11] in a line: Drug metabolism in human liver microsomes assessed as sulfate conjugate formation at 50 uM in presence of UDPGA after 60 mins by LC-ESI-MS analysis. As to conditions: 1 h. It is filed as ADME, microsome. (In general: Liver microsomes are a subcellular fraction often used to study metabolism.)
Data set [12] is described as follows: Drug metabolism in human liver cytosol assessed as sulfate conjugate formation at 50 uM in presence of UDPGA after 60 mins by LC-ESI-MS analysis. As to conditions: 1 h. The class given is ADME, subcellular.
Data set [13] deals with Transient receptor potential cation channel subfamily V member 1 (Rattus norvegicus) (UniProt O35433). In words: Modulatory activity against TRPV1 in Wistar rat neonatal dorsal root ganglia assessed as inhibition of capsaicin-evoked action potential at 10 uM by microelectrode array analysis relative to control. The method in brief:
as §1

pIC50: −log10 of the molar value. Active and inactive are the calls of the source. The calls are words filed in the database; no cut-off is given here.

Usually pIC50 stands for the negative decadic logarithm of the IC50, by convention in mol/L. As a reminder, the inhibition is the drop in the measured response relative to a control, in per cent.

Chain of Transient receptor potential cation channel subfamily V member 1 (Rattus norvegicus) (O35433 whole entry): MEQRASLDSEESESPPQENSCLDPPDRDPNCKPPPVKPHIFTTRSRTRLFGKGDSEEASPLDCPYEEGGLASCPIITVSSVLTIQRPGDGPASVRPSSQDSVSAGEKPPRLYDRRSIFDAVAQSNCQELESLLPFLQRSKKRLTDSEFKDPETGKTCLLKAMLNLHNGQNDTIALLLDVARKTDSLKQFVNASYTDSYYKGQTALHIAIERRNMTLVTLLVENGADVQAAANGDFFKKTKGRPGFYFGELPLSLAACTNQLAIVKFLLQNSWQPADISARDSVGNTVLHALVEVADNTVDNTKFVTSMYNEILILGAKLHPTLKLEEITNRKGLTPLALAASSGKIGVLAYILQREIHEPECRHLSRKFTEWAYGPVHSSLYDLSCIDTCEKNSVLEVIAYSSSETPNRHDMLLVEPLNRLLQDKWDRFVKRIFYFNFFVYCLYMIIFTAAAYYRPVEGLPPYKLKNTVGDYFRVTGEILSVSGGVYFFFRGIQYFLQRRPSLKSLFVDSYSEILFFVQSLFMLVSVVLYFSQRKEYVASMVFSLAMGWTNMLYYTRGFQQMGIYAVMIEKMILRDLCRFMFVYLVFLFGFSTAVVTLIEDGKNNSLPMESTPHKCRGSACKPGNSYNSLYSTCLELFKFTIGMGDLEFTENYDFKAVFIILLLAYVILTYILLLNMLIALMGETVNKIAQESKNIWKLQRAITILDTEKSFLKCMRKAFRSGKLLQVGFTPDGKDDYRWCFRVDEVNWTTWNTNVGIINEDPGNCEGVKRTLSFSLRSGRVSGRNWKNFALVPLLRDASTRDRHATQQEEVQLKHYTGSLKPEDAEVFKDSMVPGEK
Chain of Transient receptor potential cation channel subfamily V member 1 (Q8NER1 whole entry): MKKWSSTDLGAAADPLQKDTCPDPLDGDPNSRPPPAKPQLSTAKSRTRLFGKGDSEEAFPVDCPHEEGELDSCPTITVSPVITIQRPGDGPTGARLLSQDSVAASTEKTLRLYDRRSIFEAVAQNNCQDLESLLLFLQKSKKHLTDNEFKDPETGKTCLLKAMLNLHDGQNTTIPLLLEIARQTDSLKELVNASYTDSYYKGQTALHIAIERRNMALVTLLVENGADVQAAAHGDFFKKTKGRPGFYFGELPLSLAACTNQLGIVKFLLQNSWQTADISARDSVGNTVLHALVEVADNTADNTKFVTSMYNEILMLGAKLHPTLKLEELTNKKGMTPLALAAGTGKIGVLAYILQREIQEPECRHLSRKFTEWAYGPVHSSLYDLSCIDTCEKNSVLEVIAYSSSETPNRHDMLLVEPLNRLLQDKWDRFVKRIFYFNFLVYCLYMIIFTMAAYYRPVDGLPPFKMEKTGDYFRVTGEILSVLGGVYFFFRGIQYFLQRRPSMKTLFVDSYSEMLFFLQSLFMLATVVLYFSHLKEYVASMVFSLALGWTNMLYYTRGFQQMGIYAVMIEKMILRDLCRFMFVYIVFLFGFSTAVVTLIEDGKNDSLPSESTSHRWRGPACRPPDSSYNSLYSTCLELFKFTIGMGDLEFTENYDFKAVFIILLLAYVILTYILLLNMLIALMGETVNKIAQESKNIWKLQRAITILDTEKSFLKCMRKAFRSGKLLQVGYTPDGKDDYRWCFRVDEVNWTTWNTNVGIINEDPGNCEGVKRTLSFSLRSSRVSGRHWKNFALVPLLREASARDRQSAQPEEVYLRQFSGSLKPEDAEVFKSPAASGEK

For `CCCCCCCCCCCC(=O)OCC(=O)NCc1cc(OC)c(O)cc1I`, the negative-log IC50 (pIC50) in data set [1] is 6.03. Further, in data set [2], the remaining at 4 h, 25 µM worked out at 98.6%. Also, the remaining at 2 h, 50 µM amounted to 22.6% in data set [3] and 13.3% in data set [4]. Besides, the Ratio in data set [5] was determined as 0.53. Moreover, the outcome in the data set on Mus musculus [6], in the data set on Mus musculus [7], in the data set on Mus musculus [8] and in the data set on Mus musculus [9] was Active. The Activity entry in the data set with Mus musculus [10] was “Non-Toxic”. In addition, the Drug metabolism result in [11] and in [12] was “Metabolite_Notdetected” throughout. In addition, in [13], the inhibition stood at 43%.

These data come from ChEMBL document CHEMBL4219255, “Targeting Transient Receptor Potential Vanilloid 1 (TRPV1) Channel Softly: The Discovery of Passerini Adducts as a Topical Treatment for Inflammatory Skin Disorders” (J Med Chem, 2018).
